Our source for the IC50, inhibition and T/C values is ChEMBL document CHEMBL1141747, “New bisbenzylisoquinolines, fatty acid amidic aporphines, and a protoberberine from Formosan Cocculus orbiculatus” (J Nat Prod, 2005).

Assay [1] has as its system HepG2. The experiment in a line: Cytotoxicity against human HepG2 cells. In kind it is functional, cell-based.
A short description of assay [2]: Cytotoxicity against human Hep3B cells. In kind it is functional, cell-based, Hep 3B2.
In assay [3] the test system is MCF7. The experiment in a line: Cytotoxicity against human MCF7 cells. In kind it is functional, cell-based.
The subject of assay [4] is MDA-MB-231. The experiment in a line: Cytotoxicity against human MDA-MB-231 cells. In kind it is functional, cell-based.
Assay [5] has as its system NUGC-3. The experiment in a line: Cytotoxicity against human NUGC3 cells at 20 ug/mL. Format: functional. A digest of the protocol: (§1)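 Samples were tested on the cells at two fixed concentrations, 20 and 4 µg/mL. The value is reported as percent inhibition at each concentration.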
The test system of assay [6] is NUGC-3. The experiment in a line: Cytotoxicity against human NUGC3 cells at 4 ug/mL. Format: functional. The gist of the method: as §1
Assay [7] is described as follows: Cytotoxicity against human HONE1 cells at 20 ug/mL. Format: functional. The gist of the method:
as §1

Assay [8] in a line: Cytotoxicity against human HONE1 cells at 4 ug/mL. In kind it is functional. The gist of the method: as §1
The subject of assay [9] is P388. The experiment in a line: Antitumor activity against mouse P388 cells xenografted in mouse. In kind it is functional.

SMILES strings stand for the structures. Values after ≈ are worked out from the molar mass of the structure shown.

For `COc1cc2c3c4c1Oc1cc5c(cc1O4)C(=NCC5)Cc1ccc(O)c(c1)Oc1ccc(cc1)C[C@@H]3N(C)CC2` [DEHYDROAPATELINE], the IC50 in assay [1] is 3.61 µg/mL (≈ 6.6 µM); in assay [2], 4.82 µg/mL (≈ 8.82 µM); in assay [3], 16.3 µg/mL (≈ 29.8 µM); in assay [4] it was 4.71 µg/mL (≈ 8.62 µM). The inhibition at 20 µg/mL in assay [5] and in assay [7] was 98% in each case. Moreover, the inhibition at 4 µg/mL in assay [6] and in assay [8] was 0% each time.

Regarding `COc1ccc2c(c1O)[C@]13CCN[C@@H](C2)C1C(OC)[C@@H](O)[C@@H](O)C3` (some centres not stated), the IC50 in [1] stood at 2 µg/mL (≈ 5.96 µM); in [2], 2 µg/mL (≈ 5.96 µM); in assay [3], 2 µg/mL (≈ 5.96 µM); in assay [4] it was 1.2 µg/mL (≈ 3.58 µM). Further, the inhibition at 20 µg/mL came to 96% in assay [5] and 84% in assay [7]. For the same molecule, the inhibition at 4 µg/mL in [6] and in assay [8] was 82% throughout. For the same molecule, the T/C in assay [9] stood at 166%.

On to `CC(=O)O[C@H]1C(=O)[C@@]2(C)[C@H]([C@H](OC(=O)c3ccccc3)[C@]3(O)C[C@H](OC(=O)[C@H](O)[C@@H](NC(=O)c4ccccc4)c4ccccc4)C(C)=C1C3(C)C)[C@]1(OC(C)=O)CO[C@@H]1C[C@@H]2O` [PACLITAXEL], for which the IC50 in [1] is 0.18 µg/mL (≈ 0.211 µM); in assay [2], 0.08 µg/mL (≈ 0.0937 µM); in assay [3], 0.14 µg/mL (≈ 0.164 µM); in assay [4], 0.12 µg/mL (≈ 0.141 µM).

In the case of `COc1ccc2cc1Oc1ccc(cc1)C[C@H]1c3cc(O)c(c(OC)c3CC[N+]1(C)C)Oc1cc3c(cc1OC)CC[N+](C)=C3C2.[Cl-].[Cl-]`, the IC50 in assay [1], in [2], in [3] and in [4] was more than 30 µg/mL each time.

As to `COc1cc2c(c(OC)c1OC)CCN1C(=O)c3c(ccc(OC)c3OC)C[C@@H]21`, the IC50 was 23.5 µg/mL (≈ 58.8 µM) in assay [1], more than 30 µg/mL in [2], more than 30 µg/mL in assay [3] and more than 30 µg/mL in assay [4].

With `COc1ccc2cc1Oc1ccc(cc1)C[C@H]1c3c(cc(OC)c4c3Oc3cc5c(cc3O4)CCN(C)[C@H]5C2)CCN1C` [ISOTRILOBINE], the IC50 turned out to be 0.6 µg/mL (≈ 1.04 µM) in [1], 0.75 µg/mL (≈ 1.3 µM) in assay [2], 3.9 µg/mL (≈ 6.76 µM) in assay [3] and 1.6 µg/mL (≈ 2.77 µM) in [4]. For the same molecule, the inhibition at 20 µg/mL in [5] and in assay [7] was 100% each time. The figures for the inhibition at 4 µg/mL in [6] and in assay [8] were 0% and 79%, respectively.

The IC50 is the midpoint of a concentration-inhibition curve. As usually defined, the inhibition is the change of the read-out against control, counted positive when it falls. A word on the T/C: it is the ratio of treated to control.
